Source: ChEMBL document CHEMBL1132620, “Piperazine imidazo[1,5-a]quinoxaline ureas as high-affinity GABAA ligands of dual functionality” (J Med Chem, 1999)
Active and inactive are the calls of the source. The calls are words filed in the database; no cut-off is given here.

Columns and labels:
[1] = target: T1, GABA-A receptor; anion channel (Rattus norvegicus) (UniProt O09028+P15431+P18506+P18508+P19969+P20236+P23574+P23576+P28471+P28473+P30191+P62813+P63079+P63138+Q91ZM7+Q9ES14); assay: (§1) Displacement of [3H]flunitrazepam from GABA-A benzodiazepine receptor of rat cortical membranes; type: cell membranes; set-up: concentration or dose not given beside the values; conditions: Membrane, concentration not given here
Method in brief: (§2)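 Rat membranes incubated 60 min at 4 °C with [3H]flunitrazepam, 50 µg membrane protein and graded test drug in 200 µL containing NaCl, 10 mM Hepes/Tris pH 7.4 and 1 mM MgCl2; bound ligand separated by rapid filtration on GF/B; mean affinity, SE ≤10% of mean.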

[2] = target: GABA-A receptor; anion channel; assay: as §1; type: cell membranes, Membrane; method in brief: as §2
[3] = target: T1, GABA-A receptor; anion channel (Rattus norvegicus); assay: Shift in [35S]TBPS binding to GABA-A Benzodiazepine receptor of rat brain membrane
[4] = target: T2, GABA-A receptor; alpha-1/beta-2/gamma-2 (Homo sapiens) (UniProt P14867+P47870+P18507); assay: (§3) In vitro GABA-mediated chloride current in A293 cells expressing GABA-A benzodiazepine receptor alpha-1-beta-2-gamma-2 subunits at 5 uM; type: functional, cell-based; conditions: HEK293
[5] = species: Mus musculus; assay: Ability to antagonize the muscle relaxation effect in mice caused by a benzodiazepine full agonist, triazolam.; type: functional
Method in brief: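 Muscle relaxation induced by triazolam; test compound and triazolam given separately, traction scored 30 min after dosing; ED50 for blocking the relaxant effect.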

[6] = system: Mus musculus; assay: In vivo efficacy is evaluated by percent control of cerebellar GMP levels in (drug+stress) treated mice/mice under stress; type: functional; set-up: concentration or dose not given beside the values
Method in brief: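 Male CF-1 mice given drug orally in vehicle 122 before electric footshock stress, controls given vehicle (1 mL/100 g); killed 30 min after treatment; cerebellum homogenized in 1% perchloric acid, iced 30 min, boiled 5 min, spun 17000g 20 min; supernatant cGMP by radioimmunoassay, expressed as % of stress control.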

[7] = system: Mus musculus; assay: In vivo acute electroshock physical dependence activity in mice; Not active.; type: functional, organism-based
[8] = system: Rattus norvegicus; assay: In vivo efficacy evaluated for ability to antagonize metrazole induced clonic convulsions in rat after ip injection; type: functional
[9] = target: T1, GABA-A receptor; anion channel (Rattus norvegicus); assay: Inhibition of [35S]TBPS binding to GABA-A Benzodiazepine receptor of rat brain membranes; type: cell membranes; conditions: Membrane
[10] = system: Mus musculus; assay: In vivo acute electroshock physical dependence activity in mice; Active; type: functional, organism-based
[11] = target: T2, GABA-A receptor; alpha-1/beta-2/gamma-2 (Homo sapiens); assay: as §3; type: functional, cell-based; conditions: HEK293; remark: listed apart in the source
[12] = target: GABA A receptor alpha-3/beta-2/gamma-2 (Homo sapiens) (UniProt P47870+P18507+P34903); assay: In vitro GABA-mediated chloride current in A293 cells expressing GABA-A benzodiazepine receptor alpha-3-beta-2-gamma-2 subunits at 5 uM; type: functional, cell-based; conditions: HEK293

Row | inhibition [1] [%] | Ki [2] [nM] | Shift [3] | Change in Cl- current [4] | Shift [9] | Change in Cl- current [11] | Change in Cl- current [12] | SMILES | ED50 [5] [mg/kg] | Control [6] [%] | Acute electroshock activity [7] | ED50 [8] [mg/kg] | Acute electroshock activity [10]
1 | 17 | 25.6 | 0.77 | 1.3 |  | 1.3 |  | Cc1ccc2c(c1)N(C(=O)N1C[C@H](C)N[C@@H](C)C1)Cc1c(C(=O)OC(C)(C)C)ncn1-2 | > 30 | 79 |  | 7.4 | Active
2 | 84 | 39.7 | 1.43 | 2.6 |  |  | 0.68 | C[C@@H]1CN(C(=O)N2c3cc(Cl)ccc3-n3cnc(C(=O)OC(C)(C)C)c3C2(C)C)C[C@H](C)N1C | > 30 | 38 |  | 0.6 | Active
3 |  | 5.56 |  | 0.35 | 0.51 |  |  | CN(C)C(=O)N1Cc2c(C(=O)OC(C)(C)C)ncn2-c2ccc(Cl)cc21 |  |  |  | 10.5 | 
4 |  |  |  | 0.68 | 0.69 |  |  | CN(C)C(=O)N1Cc2c(-c3noc(C4CC4)n3)ncn2-c2ccccc21 [PNU-91571] | 1 | 61 | inactive | 21 | 
5 | 94 | 19.9 | 1.23 | 0.96 |  |  | 1.08 | C[C@@H]1CN(C(=O)N2c3cc(Cl)ccc3-n3cnc(C(=O)OC(C)(C)C)c3C2(C)C)C[C@H](C)N1 |  | 30 |  | 0.4 | Active
6 | 68 | 4.48 | 0.18 | 0.17 |  | 0.5 |  | CC1CN(C(=O)N2Cc3c(C(=O)OC(C)(C)C)ncn3-c3ccc(Cl)cc32)CCN1 (stereo unspecified) | > 30 |  |  | 8.8 | Active
7 | 32 | 17.9 | 0.59 | 0.4 |  | 1.1 |  | Cc1ccc2c(c1)N(C(=O)N1CCN[C@@H](C)C1)Cc1c(C(=O)OC(C)(C)C)ncn1-2 | > 30 | 55 |  | 25 | Active
8 | 22 | 4.66 | 0.94 | 0.79 |  |  |  | CC(=O)N1[C@H](C)CN(C(=O)N2Cc3c(C(=O)OC(C)(C)C)ncn3-c3ccc(Cl)cc32)C[C@@H]1C | > 30 |  |  | 14.8 | Active
9 | 29 | 10.9 | 0.57 | 0.98 |  |  | 0.44 | CN1CCN(C(=O)N2Cc3c(C(=O)OC(C)(C)C)ncn3-c3ccc(Cl)cc32)CC1 | 11 | 94 |  | 7.4 | 

Further lines, the compound ahead of its results:

Row | SMILES | inhibition [1] [%] | Ki [2] [nM] | Shift [3] | Change in Cl- current [4] | Shift [9] | Change in Cl- current [11] | Change in Cl- current [12] | ED50 [5] [mg/kg] | Control [6] [%] | Acute electroshock activity [7] | ED50 [8] [mg/kg] | Acute electroshock activity [10]
10 | C[C@@H]1CN(C(=O)N2Cc3c(C(=O)OC(C)(C)C)ncn3-c3cccc(Cl)c32)C[C@H](C)N1C | 49 | 56.3 | 0.22 | 0.71 |  |  |  | > 30 | 102 | inactive | > 50 | 
11 | CC(C)(C)OC(=O)c1ncn2c1CN(C(=O)N1CCOCC1)c1ccccc1-2 |  | 2.47 |  | 0.14 | 0 |  |  |  |  |  | > 50 | 
12 | C[C@H]1CN(C(=O)N2Cc3c(C(=O)OC(C)(C)C)ncn3-c3ccc(C(F)(F)F)cc32)C[C@H](C)N1 |  | 277 | 0.41 | 1 |  | 0.5 |  | > 30 |  |  | 39.7 | Active
13 | C[C@H]1CN(C(=O)N2Cc3c(C(=O)OC(C)(C)C)ncn3-c3ccc(Cl)cc32)CCN1 | 74 | 6.71 | 0.12 | 0.1 |  | 0.8 |  | > 30 | 56 |  | 1.2 | Active
14 | CCCC(=O)O.CCN1[C@H](C)CN(C(=O)N2Cc3c(C(=O)OC(C)(C)C)ncn3-c3ccc(Cl)cc32)C[C@@H]1C | 84 | 10.5 | 0.15 | 0.5 |  | 0.94 |  | > 30 | 88 | inactive | 3.7 | 
15 | CC1(C)CN(C(=O)N2Cc3c(C(=O)OC(C)(C)C)ncn3-c3ccc(Cl)cc32)CC(C)(C)N1 | 47 | 3.2 | 0.77 | 1.14 |  |  |  | > 30 | 40 |  | 3.7 | Active
16 | CC(C)(C)OC(=O)c1ncn2c1CN(C(=O)N1CCCCC1)c1ccccc1-2 | 44 | 1.35 |  | 0 | 0.08 |  |  | 4 | 91 | inactive | > 50 | 
17 | CC1CN(C)CC(C)N1C(=O)N1Cc2c(C(=O)OC(C)(C)C)ncn2-c2ccc(Cl)cc21 (stereo unspecified) | 32 | 90.2 | 1.02 | 1.71 |  |  | 0.69 | > 30 | 100 | inactive | 6.2 | 
18 | Cc1ccc2c(c1)N(C(=O)N1C[C@@H](C)N[C@@H](C)C1)Cc1c(C(=O)OC(C)(C)C)ncn1-2 | 55 | 4.66 | 0.38 | 0.3 |  | 0.84 | 0.1 | > 30 | 73 |  |  | Active
19 | C[C@@H]1CN(C(=O)N2Cc3c(C(=O)OC(C)(C)C)ncn3-c3ccc(C(F)(F)F)cc32)C[C@H](C)N1C | 17 | 31.4 | 0.26 | 0.81 |  |  |  | 21.8 |  |  | 6.2 | Active
20 | Cc1ccc2c(c1)N(C(=O)N1C[C@@H](C)N(C)[C@@H](C)C1)Cc1c(C(=O)OC(C)(C)C)ncn1-2 | 64 | 9.5 | 0.11 | 1.37 |  |  | 0.56 | > 30 | 57 |  | 1.6 | Active
21 | CC(C)(C)OC(=O)c1ncn2c1CN(C(=O)N1CCN(c3ccccn3)CC1)c1cc(Cl)ccc1-2 | 3.4 | 15.1 | 0.32 | 0.83 |  | 0.35 |  | > 30 |  |  | > 50 | Active
22 | C[C@H]1NCCN(C(=O)N2Cc3c(C(=O)OC(C)(C)C)ncn3-c3ccc(Cl)cc32)[C@H]1C | 78 | 2.34 | 0.27 | 0 |  | 0.7 |  | > 30 | 70 |  | 0.7 | Active
23 | C[C@H]1CN(C(=O)N2Cc3c(C(=O)OC(C)(C)C)ncn3-c3ccc(C(F)(F)F)cc32)CCN1 | 21 | 42.8 | 0.54 | 0.7 |  | 0.8 |  | > 30 | 82 | inactive | 25 | 
